Test results as given in ChEMBL document CHEMBL6092204, “Synthesis of pyridyl pyrimidine hedgehog signaling pathway inhibitors and their antitumor activity in human pancreatic cancer” (Eur J Med Chem, 2024).

What was measured:
PANC-1 [1] = assay: Induction of apoptosis in human PANC-1 cells assessed as early apoptotic cells at 8 uM incubated for 48 hrs by Annexin V-FITC/PI staining based flow cytometry (reference value: 1.88 %); format: functional
BxPC-3 [2] = assay: Antitumor activity aginst human BxPC-3 cells xenografted in BALB/c nude mouse assessed as decrease in tumor volume at 10 mg/kg, ip qd for 21 days relative to control; design: scale not given: the % may be the effect or the level left; details: time 21 day
BXPC-3 [3] = assay: Induction of apoptosis in human BXPC-3 cells assessed as late apoptotic cells at 10 uM incubated for 48 hrs by Annexin V-FITC/PI staining based flow cytometry (reference value: 6.72 %); format: functional
BXPC-3 [4] = assay: Induction of cell cycle arrest in human BXPC-3 cells assessed as accumulation at G1 phase at 2.5 uM incubated for 48 hrs by PI/RNase staining based flow cytometry (reference value: 84.2 %); format: functional
PANC-1 [5] = assay: Induction of apoptosis in human PANC-1 cells assessed as viable cells at 5 uM incubated for 48 hrs by Annexin V-FITC/PI staining based flow cytometry (reference value: 93.2 %); format: functional; details: read-out: Activity
BxPC-3 [6] = assay: Antitumor activity aginst human BxPC-3 cells xenografted in BALB/c nude mouse assessed as decrease in tumor volume at 5 mg/kg, ip qd for 21 days relative to control; design: scale not given: the % may be the effect or the level left; details: time 21 day
[7] = Toxicity in BALB/c nude mouse xenografted with human BxPC-3 cells assessed as necrosis in liver at 5 to 15 mg/kg, ip qd for 21 days by H and E staining based analysis; details: in vivo, 504 h
PANC-1 [8] = assay: Induction of apoptosis in human PANC-1 cells assessed as early apoptotic cells at 10 uM incubated for 48 hrs by Annexin V-FITC/PI staining based flow cytometry (reference value: 1.88 %); format: functional
BXPC-3 [9] = assay: Inhibition of Hh signaling pathway in human BXPC-3 cells assessed as reduction in Ptch1 mRNA level incubated for 48 hrs by qRT-PCR analysis; format: cell-based
Method in brief: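 Total RNA was extracted by column kit after 48 h treatment and checked spectrophotometrically. Gli1 and Ptch1 transcripts were quantified by real-time RT-qPCR with GAPDH as internal control. Results are fold change relative to the untreated group; three separate experiments.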

[10] = Toxicity in BALB/c nude mouse xenografted with human BxPC-3 cells assessed as necrosis in kidneys at 5 to 15 mg/kg, ip qd for 21 days by H and E staining based analysis; details: in vivo, 504 h
[11] = Toxicity in BALB/c nude mouse xenografted with human BxPC-3 cells assessed as body weight loss at 5 to 15 mg/kg, ip qd for 21 days; details: in vivo, 504 h
PANC-1 [12] = assay: Induction of cell cycle arrest in human PANC-1 cells assessed as accumulation at S phase at 10 uM incubated for 48 hrs by PI/RNase staining based flow cytometry (reference value: 7.58 %); format: functional
[13] = Toxicity in BALB/c nude mouse xenografted with human BxPC-3 cells assessed as cellular edema in kidneys at 5 to 15 mg/kg, ip qd for 21 days by H and E staining based analysis; details: in vivo, 504 h
BXPC-3 [14] = assay: Induction of apoptosis in human BXPC-3 cells assessed as viable cells at 10 uM incubated for 48 hrs by Annexin V-FITC/PI staining based flow cytometry (reference value: 91.5 %); format: functional; details: read-out: Activity
[15] = Toxicity in BALB/c nude mouse xenografted with human BxPC-3 cells assessed as inflammatory infiltration in kidneys at 5 to 15 mg/kg, ip qd for 21 days by H and E staining based analysis; details: in vivo, 504 h
BxPC-3 [16] = assay: Antitumor activity aginst human BxPC-3 cells xenografted in BALB/c nude mouse assessed as decrease in tumor volume at 15 mg/kg, ip qd for 21 days relative to control; design: scale not given: the % may be the effect or the level left; details: time 21 day
PANC-1 [17] = assay: Induction of apoptosis in human PANC-1 cells assessed as necrotic cells at 5 uM incubated for 48 hrs by Annexin V-FITC/PI staining based flow cytometry (reference value: 2.24 %); format: functional
[18] = Toxicity in BALB/c nude mouse xenografted with human BxPC-3 cells assessed as cellular edema in spleen at 5 to 15 mg/kg, ip qd for 21 days by H and E staining based analysis; details: in vivo, 504 h
BXPC-3 [19] = assay: Inhibition of cell migration in human BXPC-3 cells incubated for 24 hrs by wound healing assay; format: functional, cell-based; details: dose 2.5-10 µM
Method in brief: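 Monolayers at 80-90% confluence were scratched with a cross and washed three times with PBS. Eight fields were imaged at 0 h. Cells were then incubated with compound in medium containing 2% FBS, and the same fields were re-imaged at 24 h (100×). Closure % = (area 0 h − area 24 h)/area 0 h × 100; n = 3.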

PANC-1 [20] = assay: Induction of apoptosis in human PANC-1 cells assessed as viable cells at 8 uM incubated for 48 hrs by Annexin V-FITC/PI staining based flow cytometry (reference value: 93.2 %); format: functional; details: read-out: Activity
BXPC-3 [21] = assay: Inhibition of cell migration in human BXPC-3 cells incubated for 48 hrs by crystal violet staining based transwell assay; format: functional; details: dose 2.5-10 µM
Method in brief: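 Cells at 1.5×10^5 cells/mL in serum-free medium containing drug were added to the upper Transwell chamber (200 μL), with medium containing 10% FBS below. After 48 h, non-migrated cells were swabbed off. Inserts were fixed in 4% paraformaldehyde for 15-20 min and stained with 0.5% crystal violet. Cells were counted in four random fields at 100×; n = 3.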

PANC-1 [22] = assay: Induction of apoptosis in human PANC-1 cells assessed as late apoptotic cells at 2.5 uM incubated for 48 hrs by Annexin V-FITC/PI staining based flow cytometry (reference value: 2.74 %); format: functional
BXPC-3 [23] = assay: Induction of apoptosis in human BXPC-3 cells assessed as necrotic cells at 10 uM incubated for 48 hrs by Annexin V-FITC/PI staining based flow cytometry (reference value: 0.71 %); format: functional
[24] = Toxicity in BALB/c nude mouse xenografted with human BxPC-3 cells assessed as cellular edema in heart at 5 to 15 mg/kg, ip qd for 21 days by H and E staining based analysis; details: in vivo, 504 h
PANC-1 [25] = assay: Induction of cell cycle arrest in human PANC-1 cells assessed as accumulation at G2 phase at 5 uM incubated for 48 hrs by PI/RNase staining based flow cytometry (reference value: 5.83 %); format: functional
BXPC-3 [26] = assay: Induction of apoptosis in human BXPC-3 cells assessed as late apoptotic cells at 8 uM incubated for 48 hrs by Annexin V-FITC/PI staining based flow cytometry (reference value: 6.72 %); format: functional
[27] = Toxicity in BALB/c nude mouse xenografted with human BxPC-3 cells assessed as necrosis in heart at 5 to 15 mg/kg, ip qd for 21 days by H and E staining based analysis; details: in vivo, 504 h

SMILES: CN(C)Cc1ccc(NC(=O)c2ccc(Nc3nccc(-c4cccnc4)n3)cc2)cc1
- Activity (PANC-1 [1]): 2.97%
- Activity (BxPC-3 [2]): 80%
- Activity (BXPC-3 [3]): 24%
- Activity (BXPC-3 [4]): 72.7%
- viability at 5 µM (PANC-1 [5]): 87.3%
- Activity (BxPC-3 [6]): 73%
- Activity [7]: Non-toxic
- Activity (PANC-1 [8]): 4.09%
- inhibition (BXPC-3 [9]): Dose-dependent-effect
- Activity [10]: Non-toxic
- Activity [11]: Non-toxic
- Activity (PANC-1 [12]): 10.5%
- Activity [13]: Non-toxic
- viability at 10 µM (BXPC-3 [14]): 71.8%
- Activity [15]: Non-toxic
- Activity (BxPC-3 [16]): 82%
- Activity (PANC-1 [17]): 2.39%
- Activity [18]: Non-toxic
- inhibition (BXPC-3 [19]): Dose-dependent-effect
- viability at 8 µM (PANC-1 [20]): 85.9%
- inhibition (BXPC-3 [21]): Dose-dependent-effect
- Activity (PANC-1 [22]): 5.12%
- Activity (BXPC-3 [23]): 2.32%
- Activity [24]: Non-toxic
- Activity (PANC-1 [25]): 8.15%
- Activity (BXPC-3 [26]): 12.3%
- Activity [27]: Non-toxic
